Data: article PMC3996483 (Scientific Reports, 2014)
Entries after “also recorded” stand apart in the source; their conditions may differ.

T1: NS5A^33–202 domain 1, HCV genotype 1b (con1) (Hepatitis C virus genotype 1b, UniProt Q9WMX2)
T1 sequence (Q9WMX2 2005-2174): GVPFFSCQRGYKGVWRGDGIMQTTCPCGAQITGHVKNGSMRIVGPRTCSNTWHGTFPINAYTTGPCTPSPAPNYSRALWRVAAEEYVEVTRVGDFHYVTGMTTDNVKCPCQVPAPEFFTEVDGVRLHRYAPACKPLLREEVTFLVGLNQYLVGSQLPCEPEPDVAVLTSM

T2: NS5A^26–202 domain 1, HCV genotype 1b (con1) (Hepatitis C virus genotype 1b, UniProt Q9WMX2)
T2 sequence (Q9WMX2 1998-2174): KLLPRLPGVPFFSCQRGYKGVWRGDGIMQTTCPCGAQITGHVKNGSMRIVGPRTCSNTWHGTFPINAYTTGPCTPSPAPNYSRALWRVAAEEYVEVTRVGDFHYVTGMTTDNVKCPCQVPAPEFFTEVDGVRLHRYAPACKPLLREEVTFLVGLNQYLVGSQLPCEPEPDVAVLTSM

T3: Y93H NS5A^33–202, HCV genotype 1b (con1) (Hepatitis C virus genotype 1b, UniProt Q9WMX2, Y2065H)
T3 sequence (Q9WMX2 2005-2174 Y2065H): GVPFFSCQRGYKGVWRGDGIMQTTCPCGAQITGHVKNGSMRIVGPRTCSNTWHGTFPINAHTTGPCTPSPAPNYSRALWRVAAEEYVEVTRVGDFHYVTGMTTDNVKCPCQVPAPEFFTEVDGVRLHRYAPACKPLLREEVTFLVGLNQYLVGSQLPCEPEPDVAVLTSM

T4: L31V NS5A^26–202, HCV genotype 1b (con1) (Hepatitis C virus genotype 1b, UniProt Q9WMX2, L2003V)
T4 sequence (Q9WMX2 1998-2174 L2003V): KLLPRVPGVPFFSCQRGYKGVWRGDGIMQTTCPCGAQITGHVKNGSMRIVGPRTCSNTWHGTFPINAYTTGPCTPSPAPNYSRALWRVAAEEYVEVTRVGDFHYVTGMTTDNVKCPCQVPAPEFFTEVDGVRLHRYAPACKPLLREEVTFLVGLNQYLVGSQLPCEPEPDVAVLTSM


Columns and labels:
[1] = molecular target: T1, NS5A^33–202 domain 1, HCV genotype 1b (con1); test: MST binding assay, NS5A domain 1 residues 33–202
Summary of the method: (§1)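 Recombinant HCV 1b (con1) NS5A was expressed with a 6-His/TEV tag, Ni- and size-exclusion purified, and the tag cleaved. Ligand: 16-step 2–4-fold dilutions. Capillaries were heated at 40% laser for 30 s, then cooled 5 s. Fnorm normalised to baseline and maximum; KD by mass-action fit; ≥3 replicates.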

[2] = molecular target: T2, NS5A^26–202 domain 1, HCV genotype 1b (con1); test: MST binding assay, NS5A domain 1 residues 26–202
Summary of the method: as §1

[3] = molecular target: T3, Y93H NS5A^33–202, HCV genotype 1b (con1); test: MST binding assay, Y93H resistance mutant
[4] = system: Y93H NS5A^33–202, HCV genotype 1b (con1); test: MST binding assay, Y93H resistance mutant; set-up: species or system Hepatitis C virus; conditions: MST in vitro assay, Y93H NS5A^33–202 vs NS5A^33–202
[5] = molecular target: T4, L31V NS5A^26–202, HCV genotype 1b (con1); test: MST binding assay, L31V resistance mutant
[6] = Solubility; assay type: physicochemical; conditions: pH 7, aqueous buffer
[7] = molecular target: T1, NS5A^33–202 domain 1, HCV genotype 1b (con1); test: SEC-MALLS analysis of NS5A oligomerisation state; conditions: NS5A^33–202 alone 39 ± 5 kDa (dimer), dimerisation state not affected
Summary of the method: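 Multi-angle laser light scattering was run in batch mode (0.1 ml/min) and after size-exclusion (0.35 ml/min). Protein was run at 0.3–4 mg/ml with refractive-index detection and dn/dc 0.185; BSA served as control. Weight-average molar mass was taken from all points.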

[8] = system: HCV replicon (NS5A genotypes and subtypes); conditions: cited from earlier work
[9] = system: HCV genotype 1a; conditions: cited from earlier work
[10] = system: HCV genotype 2a (J6); conditions: cited from earlier work
[11] = system: HCV genotype 3a (S52); conditions: cited from earlier work
[12] = system: HCV genotype 1b (con1); conditions: cited from earlier work
[13] = molecular target: the molecule itself; test: SEC-MALS

Row | Molecule | Kd [1] [nM] | Compound binding after incubation of NS5A with excess 5rU ([1]; MST, NS5A^33–202 incubated with 100-fold excess 5rU prior to adding compound) | Kd [2] [nM] | Kd [3] [nM] | decrease in KD (binding), Y93H versus wild type [4] [fold] | KD / binding (in words) [5] | solubility [6] [µg/mL] | average molecular weight of NS5A^33–202 after addition of substance [7] [kDa] | resistance conferred by L31V/M/F mutations ([8]; NS5A L31V/M/F) | resistance conferred by Y93H/N/C mutations ([8]; NS5A Y93H/N/C) | EC50 ([8]; replicon, most genotypes and subtypes) [nM] | decrease in EC50 by Y93H/C resistance mutation ([9]; genotype 1a (H77), Y93H/C) [fold] | EC50 ([9]; replicon, genotype 1a (J1)) [nM] | decrease in EC50 by Y93H/C resistance mutation ([10]; Y93H/C) [fold] | EC50 ([10]; replicon) [nM] | decrease in EC50 by Y93H/C resistance mutation ([11]; Y93H/C) | EC50 ([11]; replicon) [nM] | resistance conferred by L31V mutation ([12]; replicon assays, L31V) [fold] | decrease in EC50 by Y93H/C resistance mutation ([12]; replicon, Y93H/C) | stoichiometry N [13]
1 | COC(=O)N[C@H](C(=O)N1CCC[C@H]1c1nc(-c2ccc(-c3ccc(-c4c[nH]c([C@@H]5CCCN5C(=O)[C@@H](NC(=O)OC)C(C)C)n4)cc3)cc2)c[nH]1)C(C)C [BMS-790052, daclatasvir] | 8 ± 3 | eliminated binding | 210 ± 46 | > 500 | > 50 | did not show any detectable binding; also recorded: no detectable binding | < 1.6 | 41 ± 7 | 23- to 3,350 fold | 19- to 47,000 fold | 0.002 to 0.15 | 220 | 1.1 | 143 | 14 | 2,111 fold | 0.9 | 23 | ~ 5 fold | –
2 | HCV genotype 1b (con1) NS5A domain 1, residues 33–202 (domain or fragment, Hepatitis C virus genotype 1b (con1), UniProt Q9WMX2 2005-2174, looked up) GVPFFSCQRGYKGVWRGDGIMQTTCPCGAQITGHVKNGSMRIVGPRTCSNTWHGTFPINAYTTGPCTPSPAPNYSRALWRVAAEEYVEVTRVGDFHYVTGMTTDNVKCPCQVPAPEFFTEVDGVRLHRYAPACKPLLREEVTFLVGLNQYLVGSQLPCEPEPDVAVLTSM | – | – | – | – | – | – | – | – | – | – | – | – | – | – | – | – | – | – | – | 2
